From PubChem
CHOP UPR activ – activators of apoptotic arm of unfolded protein response (CHOP); CHO-CHOP luciferase reporter, UPR activation, luminescence; percent of tunicamycin response over DMSO baseline; activation, % at 10 µM; actives 0.34% (n = 330,000); AID 449763;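 active = at 10 µM dose, activation of 40% or more, normalized to positive control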;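 note: 100% = tunicamycin at 10 µg/mL and 0% = DMSO alone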
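Dosing – one dose, 10 µM in 0.5% DMSO · System – CHO-CHOP cells, stable luciferase reporter of PERK-eIF2a-CHOP signalling · Input – 500 cells/well · Control set – tunicamycin 10 µg/mL final as positive, DMSO-only wells as negative · Timing – 6 h compound treatment, 37 °C · Measure – % activation vs tunicamycin · Technique – luminescence read with Steady-Glo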
UPR XBP1 act – adaptive UPR (XBP1) activation; CHO-XBP1 luciferase reporter, IRE1-XBP1 UPR activation, luminescence; percent of tunicamycin response, DMSO as zero; activation, % at 20 µM; actives 0.33% (n = 330,000);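 active = versus positive control, 20 µM dose yields 30% or more activation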;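 note: 100% = tunicamycin at 10 µg/mL and 0% = DMSO only wells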
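Assay system: IRE1-XBP1 luciferase reporter CHO line. Input: 1000 cells/well. Buffer or medium: F12 with 10% serum. Doses: 20 µM, 1% DMSO. Times: overnight seeding at 37 °C, 6 h compound treatment at 37 °C. Technique: Steady-Glo luciferase glow luminescence, 10 min after reagent addition.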
TIM10 inh – growth inhibitors of TIM10 yeast strain; inhibition, % at 10 µM; actives 1.4% (n = 330,000); S. cerevisiae TIM10 strain growth, BacTiter-Glo luminescence, 24 h;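 active = inhibition of 40% or more at the single tested concentration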;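 note: wild-type TIM10 isogenic control strain grown at permissive 25 °C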
tim10-1 inh – tim10-1 yeast growth inhibition. S. cerevisiae tim10-1 ts strain growth, BacTiter-Glo, 24 h. inhibition, % at 20 µM. actives 2.2% (n = 330,000);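 active = inhibition of at least 40%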;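 note: mutant grown at 25 °C; 0% = DMSO wells with yeast and 100% = wells holding no yeast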
tim23-1 inh – growth inhibitors of tim23-1 mutant yeast; S. cerevisiae tim23-1 growth, BacTiter-Glo luminescence, 24 h; inhibition, % at 20 µM; actives 1.3% (n = 330,000);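 active = growth inhibition of the mutant yeast at or above 50%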;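 note: temperature-sensitive mutant grown at 25 °C; plate controls were DMSO-treated mutant yeast for no effect and medium wells lacking yeast for full effect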
tim10-1 confirm – confirmation of tim10-1 mutant yeast growth inhibitors; AID 463213; actives 56% (n = 7,400); shares compounds with tim10-1 inh; S. cerevisiae tim10-1 ts strain growth, BacTiter-Glo, 24 h; inhibition, % at 20 µM;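 active = inhibition of yeast growth at or above a set limit in either of two repeat tests at 20 µM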;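 note: tim10-1 mutant grown at permissive 25 °C to find synthetic lethal compounds; 0% = DMSO yeast wells and 100% = medium wells without yeast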
Starred values were filed as active, the others as inactive; . = no result shown. Only some compounds are listed: those with a hit (about 3.9% of all), similar ones and a draw of the others.

SMILES	CHOP UPR activ	UPR XBP1 act	TIM10 inh	tim10-1 inh	tim23-1 inh	tim10-1 confirm
COc1ccc(C(=O)O/N=C(\N)c2ccc(Br)cc2)cc1	3	3	39	43*	31	53*
COc1ccc(N2CCN(C(=O)c3ccc4c(c3)[nH]c(=S)n3c5ccccc5nc43)CC2)cc1	1	-2	4	18	14	.
O=C(CN1CCN(S(=O)(=O)c2ccc(Br)cc2)CC1)N/N=C/c1ccc(Br)s1	0	-3	24	44*	43	36*
COc1ccccc1-n1cc2c([N+](=O)[O-])cc([N+](=O)[O-])cc2n1	4	-7	31	49*	45	38*
O=C(OC1CCN(c2ccc([N+](=O)[O-])cc2)CC1)c1ccccc1	0	4	20	7	10	.
O=C(COc1ccc(Cl)cc1Cl)Nc1ccc(S(=O)(=O)NC2=NCCCCC2)cc1	29	-3	39	44*	13	39*
N#Cc1c(N)nc2c(c1-c1ccccc1)CCCC2	0	3	32	30	7	.
Cc1c(C(=O)Nc2ccccc2-c2ccccc2)cccc1[N+](=O)[O-]	0	-1	33	42*	45	29
O=C(Nc1ncccn1)C1c2ccccc2Oc2ccccc21	2	-3	-4	0	1	.
CCc1ccc(/C=C2/Sc3ccccc3N(CC(=O)NCC3CCCO3)C2=O)cc1 (stereo not drawn)	1	-3	7	-17	16	.
Cc1cccc(-c2oc3ccccc3c2C#CCCO)c1	1	5	30	45*	31	11
CC(C)(C)c1ccc(C(=O)NC(=O)CSc2n[nH]c(N)n2)cc1	3	-2	2	15	7	.
Cc1c(NC(=O)/C(C#N)=C/c2ccc(-c3cccc(Cl)c3)o2)c(=O)n(-c2ccccc2)n1C	1	5	22	34	40	.
COc1ccc(N2C(=O)CC(N3CCN(c4ccccc4OC)CC3)C2=O)cc1 (stereo not drawn)	3	-3	3	18	20	.
Cn1c2c(c(=O)n(C)c1=O)C(c1ccc(C(F)(F)F)cc1)CC(=O)N2 (stereo not drawn)	-2	-1	9	-1	3	.
Brc1ccc(-c2ccc(/C=N/Nc3nc(N4CCOCC4)nc(N4CCOCC4)n3)o2)cc1	1	1	7	3	11	.
CCCc1nc2c(s1)CCc1onc(-c3ccc(Cl)cc3)c1-2	0	-3	-9	-7	-12	.
COc1ccc(-n2ncc3c(N4CCN(Cc5ccccc5)CC4)ncnc32)cc1	4	4	30	46*	26	25
O=[N+]([O-])/C(C(Cl)=C(Cl)Cl)=C(\Sc1ccccc1)N1CCCCC1	4	9	35	44*	39	35*
O=C(N1CCOCC1)N1CCN(S(=O)(=O)c2ccc(F)cc2)CC1	0	-4	-5	18	23	.
COc1ccc(Br)cc1C(=O)Nc1cccc(NC(=O)c2ccco2)c1	2	5	14	42*	49	31*
Brc1ccccc1-c1nnc2sc(-c3ccc4c(c3)OCCO4)nn12	-1	0	34	49*	42	24
Cc1ccc(S(=O)(=O)Nc2c(O)ccc3ccccc23)cc1	9	8	23	27	19	.
COc1ccc(-c2nc(CSCC(=O)NC3CCCc4ccccc43)c(C)o2)cc1OC (stereo not drawn)	0	4	21	41*	29	11
COc1ccc(Cl)cc1NC(=S)NCCc1ccc(S(N)(=O)=O)cc1	0	-2	15	7	-9	.
FC(F)(F)c1ccc(C2Nc3cccc4cccc(c34)N2)cc1	0	2	11	18	41	.
CCCN1C(=O)c2ccccc2NC1c1ccc(O)c(OCC)c1 (stereo not drawn)	0	1	1	21	14	.
S=c1[nH]cc(-c2ccccc2)n1-c1ccccc1	-2	1	-5	44*	3	1
Cc1cccc(NC(=S)N(CCN2CCOCC2)Cc2ccccc2F)c1	-1	0	-6	42*	16	5
